In the library only some 1.9% were active in any assay of this set; here they are far more common.
RanGTP-Imp inh = inhibitors of RanGTP-importin-beta interaction, primary screen, biochemical, FRET, CFP-Ran, YFP-importin-beta, homogeneous. cell-free CFP-Ran/YFP-importin-beta FRET ratio. inhibition, % (concentration not given with the values). hit rate 1.1% among 300,000. AID 2216;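 active means more than half of the replicate wells show a fall in the fluorescence ratio signal beyond about 16%, limit read from the data, passing the limit was not always enough; inconclusive means exactly half of the replicate wells pass the set limit; inactive means fewer than half of replicates pass the limit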;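 further: 0% = DMSO wells and 100% = Ran loaded with GDP instead of GTP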
Hck Nef HTS = blocks Nef-activated human Hck kinase; hit rate 0.68% among 220,000; Recombinant Hck-YEEI plus Nef, Z-Lyte FRET kinase assay; P08631; inhibition, % at 20 µM;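 active means Hck-Nef kinase inhibition above about 50%, limit read from the data; inactive means inhibition below that limit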;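 further: 0% = DMSO with Hck plus Nef and 100% = Hck alone without Nef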
Runt-SMMHC FRET = blocks binding of human RUNX1 Runt domain to CBFb-SMMHC | AID 1434 | hit rate 0.74% among 220,000 | Q01196+Q13951 | Cerulean-Runt/Venus-CBFb-SMMHC FRET ratio 530/480, 1 h | inhibition, % at 20 µM;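 active means mean inhibition across duplicate retests at 20 µM reaching about 50%, limit read from the data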;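 further: 0% = DMSO wells and 100% = wells with excess untagged CBFb-SMMHC; inhibitors lower the FRET ratio by blocking Runt binding to CBFb-SMMHC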
Target sequence (Q01196 whole entry, looked up, the tested form may be a part): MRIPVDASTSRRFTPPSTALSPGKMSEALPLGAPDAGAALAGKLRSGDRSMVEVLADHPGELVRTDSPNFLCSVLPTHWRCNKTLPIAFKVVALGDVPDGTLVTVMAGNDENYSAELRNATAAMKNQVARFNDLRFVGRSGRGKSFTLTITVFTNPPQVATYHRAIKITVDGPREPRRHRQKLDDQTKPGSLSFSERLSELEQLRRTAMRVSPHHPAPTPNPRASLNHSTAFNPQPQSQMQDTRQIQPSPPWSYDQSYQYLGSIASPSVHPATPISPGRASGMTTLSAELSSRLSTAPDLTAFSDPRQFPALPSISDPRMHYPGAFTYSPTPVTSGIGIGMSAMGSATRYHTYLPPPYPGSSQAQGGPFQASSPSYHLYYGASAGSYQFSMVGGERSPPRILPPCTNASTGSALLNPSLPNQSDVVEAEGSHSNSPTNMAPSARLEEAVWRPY
Target sequence (Q13951 whole entry, looked up, the tested form may be a part): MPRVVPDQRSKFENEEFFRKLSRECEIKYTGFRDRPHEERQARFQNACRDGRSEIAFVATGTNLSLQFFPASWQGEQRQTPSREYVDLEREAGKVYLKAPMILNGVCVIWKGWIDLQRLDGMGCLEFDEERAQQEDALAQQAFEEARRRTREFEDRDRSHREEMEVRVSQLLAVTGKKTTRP
Runt-CBFb FRET = blocks binding of human RUNX1 Runt domain to CBFb; AID 1496; Cerulean-Runt/Venus-CBFb FRET ratio 530/480, 1 h; hit rate 0.46% among 220,000; inhibition, % at 20 µM;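 active means inhibition over about 50% at 20 µM in the single-dose screen, limit read from the data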;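 further: 0% = DMSO wells and 100% = excess unlabeled CBFb competitor control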
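Measured by: fluorescence energy transfer, 422 nm excitation, 530/480 nm emission; Assay system: Cerulean-Runt domain; Medium: Tris pH 7.5 buffer with BSA; Measure: loss of energy transfer signal; Controls: 5 µM unlabeled CBFb as full-inhibition high control; Incubation: protein complex preformed 1 h, compound exposure 1 h, room temperature, dark.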
The depositor's hits bear a star; ? = inconclusive; nt = no result shown.

SMILES	RanGTP-Imp inh	Hck Nef HTS	Runt-SMMHC FRET	Runt-CBFb FRET
CCOC(=O)/C(C#N)=C/c1c(N2CCN(CC)CC2)nc2c(C)cccn2c1=O	99*	nt	nt	nt
O=C(NCc1ccco1)/C(=C/c1ccc(Br)cc1)NC(=O)c1ccco1	23*	nt	nt	nt
CCc1nnc(NC(=O)CSc2nc3ccccc3s2)s1	-1	1	-52	-1
CCN(CC)c1ccc2cc(-c3nc4ccccc4[nH]3)c(=O)oc2c1	129*	-9	79*	19
C=CCOC(=O)c1cc(-c2ccc(/C=C3\C(=O)NC(=O)C(C#N)=C3C)o2)ccc1Cl	nt	91*	0	18
O=C(c1cc2c(=O)n3ccccc3nc2s1)N1CCc2ccccc2C1	-1	36	81*	19
O=C(NC1=NCCS1)c1cc(-c2cccs2)nc2ccccc12	5	15	-1	1
COc1ccc(Cl)cc1NC(=S)Nc1cccnc1	-1	4	0	4
CCOC(=O)C1=CN(C)C=C(C(=O)OCC)C1c1ccsc1	53*	47	99*	122*
Cc1ccc(CNc2nc(N)c([N+](=O)[O-])c(Nc3ccc(F)cc3)n2)cc1	19*	0	4	0
CCN1/C(=C/C(=O)c2ccco2)Sc2ccccc21	8	95*	80	42
c1cncc(-c2csc(-c3cccnc3)n2)c1	9	nt	nt	nt
COc1ccc(-n2c(NC(=O)c3ccc(Br)o3)c(C#N)c3nc4ccccc4nc32)cc1	155*	18	44	88*
OC1CCN(c2cc(-c3ccccc3)nc3cc(-c4ccc(F)cc4)nn23)CC1	3	21	8	2
COc1ccc(C2C3=C(CC(C)(C)CC3=O)Nc3c2c(=O)n(C)c(=O)n3C)cc1OC (stereo unspecified)	5	6	107*	63*
CC(=O)Nc1c(S(=O)(=O)c2ccccc2)c2nc3ccccc3nc2n1Cc1ccccc1	23*	6	73*	20
Cc1cc(C)nc(NS(=O)(=O)c2ccc(N/C=C/C(=O)c3ccc(Cl)cc3)cc2)n1	5	11	25	12
O=c1cc(N2CCCCCC2)[nH]c(=O)n1-c1ccc(Cl)cc1	129*	9	-4	0
CCN(CC)CCN1C2=C(C(=O)CC(C)(C)C2)C(c2cccc(F)c2)C2=C1CC(C)(C)CC2=O	96*	37	86*	83*
COc1ccc(CC(=O)O)cc1O	-5	15	2	3
Cc1ccc2sc(NC(=O)CSc3nc(C)cc(C)c3C#N)nc2c1	8	1	56*	12
CCCC(=O)Nc1ccc(Cl)c(NC(=S)NC(=O)c2ccco2)c1	3	2	2	0
COc1ccc(-c2noc(CCCc3ccccc3)n2)cc1OC	26*	0	-5	-4
COc1ccc(C2C(C#N)=C(C)NC3=C2C(=O)CC(C)(C)C3)cc1 (stereo unspecified)	-2	18	40	17
CCOC(=O)c1sc(-c2ccc(Cl)cc2Cl)nc1O	-37	-135	84*	-61
SMILES	RanGTP-Imp inh	Hck Nef HTS	Runt-SMMHC FRET	Runt-CBFb FRET
C=CCn1c(N)c(C(=O)Nc2ccccc2)c2nc3ccccc3nc21	18*	3	5	4
CCC[n+]1c2ccccc2cc2ccccc21	155*	nt	nt	nt
O=C(/C=C/c1cccs1)NC1CC1	21*	15	-4	0
CCOC(=O)C1=C(C)NC2=C(C(=O)CC(C)(C)C2)C1c1ccc(N(C)C)cc1 (stereo unspecified)	1	5	16	4
Clc1ccccc1OCc1nnc2n1CCCCC2	1	25	0	1
Cc1ccc(N(CC(=O)NCCSc2ccccn2)S(=O)(=O)c2ccc(F)cc2)cc1	-2	19	0	-1
Cc1ccc(/C=C2\Sc3ccccc3C2=O)s1	-2	0	-16	-8
Cc1cccn2c(=O)c3cc(C(=O)NC4CCCC4)c(=N)n(CCc4ccccc4)c3nc12	179*	nt	nt	nt
COc1ccccc1NS(=O)(=O)c1cc(Cl)ccc1OC	-7	-6	-1	0
CCOC(=O)CSc1nc2cc(C(=O)OC)ccc2c(=O)n1CCN1CCOCC1	1	1	-2	-4
O=C(OCC(=O)N1CCc2ccccc21)c1ccc(Cl)nc1	12	0	4	0
Cc1ccc(-n2c(=O)c3cc4c(=O)n(-c5ccc(C)c(C)c5)c(=O)c4c(C(=O)c4ccc(C(=O)O)cc4)c3c2=O)cc1C	2	92*	-42	32
CC1(C(=O)NNC(=O)c2ccc(=O)oc2)CC1Br (stereo unspecified)	17	-2	84*	31
Cc1ccc2nc(-c3ccc(NC(=O)C4CCCO4)cc3)[nH]c2c1 (stereo unspecified)	1	11	4	0
COc1ccc(CCNC(=O)c2cnc3ccccn3c2=O)cc1	-5	-3	4	-1
O=C(Cc1ccc(Cl)cc1)Nc1cc(Cl)ccn1	0	nt	nt	nt
CCn1c(O)c(C=Nc2ccccc2)sc1=O	1	15	47	6
O=C(NCc1ccccn1)c1cc2c(ccc3ccccc32)oc1=O	37*	-12	nt	104*
COc1cccc(-c2coc3c(C)c4oc(=O)c(CCC(=O)O)c(C)c4cc23)c1	-1	nt	nt	nt
CCN(CC)c1ccc2c(c1)OC(N)=C(C#N)C2c1cccnc1 (stereo unspecified)	-127	-4	-194	nt
CCN(Cc1ccccc1)c1ccc(/C=N/N=C(N)N)cc1	38*	12	6	-3
Cn1c(=O)c(C(=O)COC(=O)c2cc(-c3ccco3)nc3ccccc23)c(N)n(CC2CC2)c1=O	2	51*	-13	-4
CC(CCc1ccc(O)cc1)NCCc1ccc(O)c(O)c1 (stereo unspecified)	40*	nt	nt	nt
COc1ccc(Nc2nc3c(C)cccc3cc2C#N)c(OC)c1	-4	-1	-76	-32
CCOC(=O)C1CCN(C(=O)c2ccc3nc(-c4ccc(OC)cc4)c(-c4ccc(OC)cc4)nc3c2)CC1	24*	nt	nt	nt
SMILES	RanGTP-Imp inh	Hck Nef HTS	Runt-SMMHC FRET	Runt-CBFb FRET
COc1ccc(C2C(C#N)=C(N)Oc3cccc(O)c32)cc1 (stereo unspecified)	51*	nt	nt	nt
OCCCn1c(C(CO)Nc2nc(-c3ccc(Cl)cc3)cs2)nc2ccccc21 (stereo unspecified)	-1	nt	nt	nt
CCc1c(C)c(C#N)c2nc3ccccc3n2c1N1CCN(c2cc(C)ccn2)CC1	7	1	-15	0
Cc1ccc(-n2c(=O)cc(N3CCCCCC3)[nH]c2=O)cc1	3	-2	-3	0
O=C(O)CCC(=O)c1cccc2ccccc12	0	7	4	-1
CCC(=O)Nc1nnc(/C=C/c2ccc(OC)cc2)s1	1	2	1	-2
COC(=O)CSc1cc([N+](=O)[O-])cc2c1c(C1OCCO1)nn2-c1ccccc1	1	7	-15	-2
CC1(C)CC(NC(=O)c2sc3cc(Cl)ccc3c2Cl)CC(C)(C)N1	7	4	-2	2
CCOC(=O)C1=C(C)N=C2SC=C(C)N2C1c1ccc(OC)cc1 (stereo unspecified)	10	17	60*	23
Cc1ccc(NC(=O)CN(C)S(=O)(=O)c2cccs2)cc1C	1	1	0	0

High-throughput results from PubChem BioAssay.
